Consider 48 sequences from the EternaBench riboswitch data.

The subject of this series is MS2 coat protein. As to the kind of experiment: apparent Kd, MS2 coat protein; higher = weaker binding; RNA-MaP array; FMN 200 µM where present. In short, it runs like this: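 Each design was made on Illumina sequencing-chip clusters by stalled E. coli RNA polymerase and titrated with SNAP-549-labelled MS2 coat protein from 0.7 or 1.5 nM, doubling to 3 µM, in the absence and then the presence of constant ligand. The buffer was 100 mM Tris-HCl pH 7.5, 80 mM KCl, 4 mM MgCl2, BSA, DTT, yeast tRNA and Tween-20. The apparent Kd is the median of filtered per-cluster fits of binding curves, with green signal normalised to red-channel RNA signal and control-cluster median Fmax.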

The mark [1] stands for this setting: designed as: ON switch for flavin mononucleotide, no ligand.
Where [2] appears, read: ligand present: flavin mononucleotide, designed as: ON switch for flavin mononucleotide.
Where [3] appears, read: designed as: OFF switch for flavin mononucleotide, no ligand.
Where [4] appears, read: ligand present: flavin mononucleotide, designed as: OFF switch for flavin mononucleotide.

The term apparent Kd denotes a dissociation constant that holds for the conditions of the assay. In the case of “AUUUAAAUGUCAGGAUAUGUUAGUUUAUACAUAGUAGAAGGGAUAAUUAUACUCAUGUACAUGAGGAUCACCCAUGUUAAAUCA”, the “apparent Kd” value is, setting by setting: under setting [1], 212 nM; under setting [2], 98.5 nM.
As for “AGCUAGUCAGGAUAUACGAACAUGUCGAAAGACGUGAGGGAACAUGAGGAUCACCCAUGUAGAAGGGACUAGCA”, the “apparent Kd” value reads like this: under setting [3], 30.6 nM; under setting [4], 36.2 nM.
Turning to “UACCUGAGGCCAAGCUUUAGGUAUACAUGAGGAUCACCCAUGUAGGAUAUGGUAGGCUUUGCUUACCAGAAGGACAUGUUAAUU”, the “apparent Kd” value is, setting by setting: under setting [3], 19 nM; under setting [4], 64.9 nM.
With “GUGCGGUAGGAGAAGGACGGAGGGUUCUUUUCAUACAUGAGGAUCACCCAUGUAGGAUAUCCUACCUCACGCGGCCUACUACAG”, the “apparent Kd” value turned out to be 8.11 nM under setting [3] and 11.4 nM under setting [4].
Turning to “AUUGUGUGAGGAUAUUAGUAGUAGAUAAAUGGAGUUGUAACUGAGAAGGCACAUGAGGAUCACCCAUGUUCCUU”, the “apparent Kd” value under setting [3] stood at 18.7 nM and the “apparent Kd” value under setting [4] was determined as 24.6 nM.
For “ACAUGAUAUGUAGGAUAUCACAUUAAUUGUUUUAUAAUUGUAUUUUGGAUUUGAGAAGGACAUUUACAUGAGGAUCACCCAUGU”, in that order: 15.6 nM and 12.3 nM.
With “GGUGAAUGAACAUGAGGAUCACCCAUGUACAGGAAACUGAAUGAGGAUAUCCAUAGCAAAGCUAUGGAGAAGGUAUGGGUCACC”, the “apparent Kd” value was determined as 40.5 nM under setting [1] and 44.9 nM under setting [2].
For “ACAUGAGAGAUAGGAUAUCUUGUACCUACAUGUGACAUGAGGAUCACCCAUGUGGUAAGUAUGAGGGAGAAGGGUCAGAUAUGU”, in that order: 57.9 nM and 55.9 nM.
As for “UUUUAACAUGAGGAUCACCCAUGUGAGGAUAUCGAAAUUUAUAUUAAUAUUUAUAAAACGAGAAGGCACAUUUU”, the “apparent Kd” value reads like this: under setting [3], 104 nM; under setting [4], 82.8 nM.
For “AAUAAGCUAGGAUAUACAUGAGGAUCACCCAUGUGAGGGCACCGCCGGCGCGGGCCCGGUAGAAGGAGCAAUAA”, in that order: 14.2 nM and 13.2 nM.
For “UAUACAAACGAAGGAUAUGGAUACAUGAGGAUCACCCAUGUAUGUAUGAUGAUCUAGAAAAUGGGCCAGAAGGUCGUGAUUAUU”, in that order: 22.6 nM and 62.7 nM.
For “AAGCCCUGAGGAUAUCCCAACUCGCACAUGAGGAUCACCCAUGUCCUUCUCUGGGUUUCGGGAGAAGGCAGGUCUC”, in that order: 348 nM and 161 nM.
In the case of “CACGGAUAGUAGAAGGGUGACAUGAGGAUCACCCAUGUACACAUGCGUAUUAAAGUAUGUGAUCCACAGGAUAUACUAUCCGUG”, the “apparent Kd” value is 776 nM under setting [1] and 93.8 nM under setting [2].
For “CUAGCAACAUGAGGAUCACCCAUGUAGGAUAUCGCUAUUGUAAUCAUGAAACAUGAUUACAAUAGCGAGAAGGACAUAUGCUAG”, the “apparent Kd” value under setting [3] turned out to be 6.44 nM and the “apparent Kd” value under setting [4] amounted to 9.28 nM.
Take “GCAGGACAUGAGGAUCACCCAUGUUCAAAAUAUAGAGGAUAUGGAUACGGUAUAUCCGAACCAGAAGGCUACCUGC”: the “apparent Kd” value reads like this: under setting [1], 14.6 nM; under setting [2], 14 nM.
With “CCGCUGUGAGGAUAUUAGUAGUAGUCAGAAUAGACUAUUACUGAGAAGGCACAUGAGGAUCACCCAUGUCGCGG”, the “apparent Kd” value runs as follows: under setting [3], 31.2 nM; under setting [4], 43.1 nM.
Turning to “UUGAGGUCAGGAUAUGCAUGGCGGGACUUGCGUCGUGGCGUGCAGAAGGGACAUGAGGAUCACCCAUGUGGAGG”, the “apparent Kd” value was found to be 176 nM under setting [3] and 233 nM under setting [4].
Take “ACAUGAGGAUCACCCAUGUAUACAUAGGAUAUUGGUGAUCAGGGAUGUUUUACAGGAUAUGUCUGCGAGAAGGAUGCAAGAUGU”: the “apparent Kd” value came out at 398 nM under setting [1] and 69 nM under setting [2].
“GCUAGUAUUGCAGGAUAUUGUAAUUUAUUAUUUCAAGAAGGGCAUUACAUGAGGAUCACCCAUGUCAUCCUAUGGUAUACUAGC”: the “apparent Kd” value under setting [3] was determined as 10.6 nM and the “apparent Kd” value under setting [4] is 22.8 nM.
For the sequence “UCAUUUAAUACAGGAUAUGUUAGUAUACAGUAGAUUGGUUAUUACAUAAUAACAGAAGGGUAGAACAUGAGGAUCACCCAUGUA”, the “apparent Kd” value reads like this: under setting [1], 265 nM; under setting [2], 96.2 nM.
For “ACCAUGGUACAGAAGGGCAAUUUAUUUAUUUAUUAUUUAGUACUGCAUUGCAGGAUAUGUUUAACAUGAGGAUCACCCAUGUAC”, in that order: 31.8 nM and 21.4 nM.
Turning to “AUAAUUUUAUAUAUCAUAUAAAUCAGAAGGCAUAACAUGAGGAUCACCCAUGUAUAUUAUUGUUAUGAGGAUAUGAUUUAGUUA”, the “apparent Kd” value was determined as 15.8 nM under setting [3] and 65.5 nM under setting [4].
On to “CCGCUCGAGCAGAAGGCAAUGAGGGUUAUACAUUGAGGAUAUGCUACGUACGUGGUACAUGAGGAUCACCCAUGUAGCCUAUCU”, for which the “apparent Kd” value turned out to be 788 nM under setting [1] and 93.4 nM under setting [2].
On to “CCGUCCUGAGGAUAUCCACCCUCAUACAUGAGGAUCACCCAUGUUCACCCUUGGGUUCCCGGAGAAGGCAGUUUUC”, for which the “apparent Kd” value turned out to be 243 nM under setting [3] and 374 nM under setting [4].
As to “AGAUGGUAUAUAGGAUAUCAUGUGCAAACAUGAGGAUCACCCAUGUAGAGACGUCAGUCUAAUAAUGAGAAGGAUAUACCAUCU”, the “apparent Kd” value runs as follows: under setting [1], 37.1 nM; under setting [2], 9.97 nM.
As for “GUAGCAUACCGAGGAUAUUCACCGGAAAACCGGACAUGAGGAUCACCCAUGUGGCGAAAGCCUUGGGAGAAGGCGGAAUGCUAC”, the “apparent Kd” value by setting is: under setting [1], 135 nM; under setting [2], 19.9 nM.
For “UUGGACGUCGUAGGAUAUGUAGGAUAUUCCUACAUGAGGAUCACCCAUGUUGACAUGGAAGAAGGACAGAUGGACGAUGUCCAU”, in that order: 298 nM and 6.98 nM.
“UACAUGAGGAUCACCCAUGUUUUGUCGUGUAUGGUAUUUAUCUAGGAUAUCAAUUGUUUUAUUUAUGAGAAGGAGAAUAUUAAU”: the “apparent Kd” value is, setting by setting: under setting [3], 39.3 nM; under setting [4], 35.8 nM.
As to “UAUUUUAACUAAGGAUAUCUAUAUUAUUUUGAAACAUGAGGAUCACCCAUGUUCAUGGGAUUAUAAGAGAAGGUAGAUGAAUAA”, the “apparent Kd” value reads like this: under setting [1], 27.5 nM; under setting [2], 11.7 nM.
Consider “CCGGUAUAGGAGGAUAUAGGAGUCGAUAGACACCUAGAAGGCCUGACAUGAGGAUCACCCAUGUGUCCUACCGG”, for which the “apparent Kd” value is, setting by setting: under setting [3], 17 nM; under setting [4], 20 nM.
Turning to “ACAUGAGGAUCACCCAUGUAUUUGUAGGAUAUACUCUAUUGUUUAUUACUCUAGUUAAUAUGUUUGUAGAAGGACAUUACAUGA”, the “apparent Kd” value reads like this: under setting [3], 7.94 nM; under setting [4], 10.8 nM.
Take “AAGGUCAAGAUAGGAUAUGUUUCAUGAUAGAUAACAGAAGGAUCUAGAACAUGAGGAUCACCCAUGUGGCACAUAGAGUGGUGA”: the “apparent Kd” value by setting is: under setting [1], 429 nM; under setting [2], 441 nM.
With “AUCCUACAUGAGGAUCACCCAUGUGACGCCUCAAUAGGAUAUGCGUGUGCCUUGGCGCAUGCAGAAGGAUUGAAGC”, the “apparent Kd” value stood at 285 nM under setting [1] and 48.1 nM under setting [2].
For “AAUAACAGAGGAUAUACUGUUUUAUGUAUUUAUUAUUUUAAACAUGAGGAUCACCCAUGUAGAAGGCUGAAUGA”, the “apparent Kd” value is, setting by setting: under setting [3], 23.8 nM; under setting [4], 22 nM.
“ACUUACUGAGGAUAUACAUAGAUUUACAUGAGGAUCACCCAUGUUCCUCUAUGUAUAUAUGUAGAAGGCAGAAGGU”: the “apparent Kd” value runs as follows: under setting [3], 24.6 nM; under setting [4], 77.8 nM.
For “AAGUCGAGUGUGAGGAUAUUGACCGGACGACCCAUCGAGAAGGCACAUGAGGAUCACCCAUGUGAUUCAGCUCA”, in that order: 17 nM and 23 nM.
“AUACUCAUGUAAGGAUAUGCAGCCGUUUCGGCUGCAGAAGGUACUAUAAUACAUGAGGAUCACCCAUGUCUUUUUAAUUUUUAC”: the “apparent Kd” value is, setting by setting: under setting [1], 281 nM; under setting [2], 38.9 nM.
Take “GAGCGAAAGCUCAAUGUCGAUAGCAGAAGGACAUGAAAACAUGAAAAUACAUGAGGAUCACCCAUGUAGGAUAUGCUAUCGACU”: the “apparent Kd” value worked out at 6.7 nM under setting [3] and 24.3 nM under setting [4].
Regarding “UAAAAGACUAGCAAAUAAUCCUUCACAUGAGGAUCACCCAUGUAGGAUAUGAGCAGAAAAUCUGCUCAGAAGGACAUGCUAGUC”, the “apparent Kd” value is, setting by setting: under setting [3], 3.22 nM; under setting [4], 3.68 nM.
For “AGAACACAUGAGGAUCACCCAUGUGAGGAUAUCGAUGUCCCAGGGCGGGUGCGGGACUCGAGAAGGCACUUGGA”, in that order: 41.9 nM and 88 nM.
On to “AUGAGGUCAGGAUAUGCAUGGCGGGACUUGCGUCGUGGCGUGCAGAAGGGACAUGAGGAUCACCCAUGUGGAGC”, for which the “apparent Kd” value under setting [3] worked out at 73.4 nM and the “apparent Kd” value under setting [4] was found to be 169 nM.
In the case of “UGGGUAAGUGUAGGAUAUUUAUAUUAAUAGUAUGGAGAAGGACAUGAGGAUCACCCAUGUACAGGGAGUUGCCCAUUUCCUCUC”, the “apparent Kd” value reads like this: under setting [3], 335 nM; under setting [4], 671 nM.
Consider “GUUUGUUUUUAGAAGGUGCCGGCGAGAGCCGCAACAUGAGGAUCACCCAUGUGUCGGUGACGACGCAAGGAUAUGGAGGUGGAU”, for which the “apparent Kd” value stood at 127 nM under setting [1] and 77.8 nM under setting [2].
Regarding “GCAGGUUAAGUCAGGAUAUACCUAUGGAUACAUAGGUAGAAGGGACAUGAGGAUCACCCAUGUGCCUCACCUGC”, the “apparent Kd” value reads like this: under setting [3], 18.3 nM; under setting [4], 63.1 nM.
With “ACUAAGGAGGUAGGAUAUUGUGUGGUGGCCGGGCUCCCACGGCGAGCGGCACAAGAAGGAUCCCAACAUGAGGAUCACCCAUGU”, the “apparent Kd” value under setting [1] was 48.9 nM and the “apparent Kd” value under setting [2] stood at 26.1 nM.
Consider “AAGAAACAUGAGGAUCACCCAUGUGAGGAUAUGAAAAAGAAAAGAAAAGAAAGAAGAAUCAGAAGGCACAAAGC”, for which the “apparent Kd” value by setting is: under setting [3], 26 nM; under setting [4], 32.7 nM.
On to “AUAAAACAUGAGGAUCACCCAUGUCAACAAAAUCGAGGAUAUGGACAGACUUCGGUCUGUCCAGAAGGCGAAUAAU”, for which the “apparent Kd” value runs as follows: under setting [1], 13.7 nM; under setting [2], 14.6 nM.
For the sequence “GAAACCUAGUCAGGAUAUCGGGCAAUAAUUGCACGAGAAGGGACAUGAGGAUCACCCAUGUACACCUCUGGUGAGUCUCGCAGG”, the “apparent Kd” value runs as follows: under setting [3], 24.4 nM; under setting [4], 73.6 nM.
